ChEMBL document CHEMBL1137359, “Potent and orally bioavailable 8-bicyclo[2.2.2]octylxanthines as adenosine A1 receptor antagonists” (J Med Chem, 2006)
pEC50, pKi: −log10 of the molar value. ≈ marks a conversion by molar mass, not a printed value.

Legend:
[1] = target: T1, Adenosine receptor A1 (Homo sapiens, UniProt P30542); experiment: Displacement of [125I]ABA from human adenosine A1 receptor expressed in CHOK1 cells; format: cell-based, CHO-K1
T1 sequence (P30542 whole entry): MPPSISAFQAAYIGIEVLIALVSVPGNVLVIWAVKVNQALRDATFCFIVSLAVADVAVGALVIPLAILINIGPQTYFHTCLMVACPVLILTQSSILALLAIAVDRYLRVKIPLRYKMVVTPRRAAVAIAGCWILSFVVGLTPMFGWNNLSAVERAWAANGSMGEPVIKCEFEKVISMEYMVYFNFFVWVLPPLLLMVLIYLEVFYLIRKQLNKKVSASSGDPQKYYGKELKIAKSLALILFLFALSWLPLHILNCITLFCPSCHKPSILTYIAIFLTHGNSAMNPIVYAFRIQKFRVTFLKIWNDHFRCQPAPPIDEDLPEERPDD
In short: (§1)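 Membranes from stably transfected CHO-K1 (hA1) or HEK (hA2A, hA2B, hA3) cells, 2 h at room temperature in 50 mM HEPES pH 7.4, 1 mM EDTA, 5 mM MgCl2, 1 U/mL adenosine deaminase. 5% DMSO final except hA3. Full curves 10^-11–10^-5 M, seven concentrations, four determinations each. Filtration, γ-counting, Ki derived.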

[2] = target: T2, Adenosine receptor A2b (Homo sapiens, UniProt P29275); experiment: Displacement of [125I]3-(4-aminobenzyl)-8-phenyloxyacetate-1-propyl-xanthine from human adenosine A2B receptor expressed in HEK cells; format: cell-based, HEK293; in short: as §1
T2 sequence (P29275 whole entry): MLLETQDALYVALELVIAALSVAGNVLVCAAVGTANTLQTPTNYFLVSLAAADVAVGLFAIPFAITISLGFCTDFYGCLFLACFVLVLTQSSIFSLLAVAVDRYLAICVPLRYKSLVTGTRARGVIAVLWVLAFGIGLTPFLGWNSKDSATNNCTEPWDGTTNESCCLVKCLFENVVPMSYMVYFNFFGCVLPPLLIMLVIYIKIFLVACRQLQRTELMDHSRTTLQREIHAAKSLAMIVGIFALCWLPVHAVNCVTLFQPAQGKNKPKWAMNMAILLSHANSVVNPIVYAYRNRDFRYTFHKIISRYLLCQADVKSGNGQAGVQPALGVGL

[3] = target: T3, Adenosine receptor A3 (Homo sapiens) (UniProt P0DMS8); experiment: Displacement of [125I]ABA from human adenosine A3 receptor expressed in HEK cells relative to control; format: cell-based; design: concentration or dose not given beside the values; details: HEK293
T3 sequence (whole entry): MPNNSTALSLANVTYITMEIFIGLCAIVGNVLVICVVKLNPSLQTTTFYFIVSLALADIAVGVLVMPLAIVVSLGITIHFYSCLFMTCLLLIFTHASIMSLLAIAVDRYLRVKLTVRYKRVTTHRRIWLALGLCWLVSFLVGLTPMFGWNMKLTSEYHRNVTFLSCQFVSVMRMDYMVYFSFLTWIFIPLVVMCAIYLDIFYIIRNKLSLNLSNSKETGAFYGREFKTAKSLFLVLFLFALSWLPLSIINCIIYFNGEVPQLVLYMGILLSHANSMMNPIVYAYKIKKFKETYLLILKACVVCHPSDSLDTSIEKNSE
In short: (§2)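 Single-point screen at 1 µM antagonist, run in duplicate, on transfected-cell membranes: CHO-K1 (hA1), HEK (hA2A, hA2B, hA3). 2 h at room temperature in 50 mM HEPES pH 7.4, 1 mM EDTA, 5 mM MgCl2, 1 U/mL adenosine deaminase; 5% DMSO except hA3. Nonspecific binding with 50 µM XAC, or 10 µM BW-1433 for hA3. Result is % radioligand bound relative to control.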

[4] = target: T4, Adenosine receptor A1 (Rattus norvegicus, UniProt P25099); experiment: Displacement of [3H]CPX from rat brain cortex adenosine A1 receptor
T4 sequence (P25099 whole entry): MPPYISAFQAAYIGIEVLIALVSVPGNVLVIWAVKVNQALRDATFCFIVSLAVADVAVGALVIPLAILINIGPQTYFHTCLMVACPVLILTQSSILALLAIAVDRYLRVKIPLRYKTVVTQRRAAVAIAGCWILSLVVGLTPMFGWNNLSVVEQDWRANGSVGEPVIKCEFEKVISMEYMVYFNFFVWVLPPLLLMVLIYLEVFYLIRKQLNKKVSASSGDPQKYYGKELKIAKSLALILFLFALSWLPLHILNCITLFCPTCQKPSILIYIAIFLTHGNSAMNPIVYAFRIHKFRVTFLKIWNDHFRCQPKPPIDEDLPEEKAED
In short: (§3)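 Crude membranes (10-20 µg protein) from rat brain cortex (A1, 2 nM 3H-CPX) or striatum (A2A, 0.5-1.2 nM 3H-ZM241385) incubated 90 min at room temperature in 50 mM Tris-HCl pH 7.4 with 2 U/mL adenosine deaminase. Stopped with ice-cold buffer, then vacuum filtration and scintillation counting. Ki from concentration-response displacement.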

[5] = target: Adenosine receptor A2a (Rattus norvegicus) (UniProt P30543); experiment: Displacement of [3H]ZM241385 from rat brain striatum adenosine A2A receptor relative to control
[6] = Oral bioavailability in Sprague-Dawley rat at 1 mg/kg, po; format: ADME, organism-based; details: in vivo
In short: (§4)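 Pharmacokinetics after one oral dose in male Sprague-Dawley rats (1 mg/kg, or 2 mg dose), beagle dogs and cynomolgus monkeys (1 mg/kg). Bioavailability, half-life, clearance and volume of distribution reported as mean ± variation.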

[7] = Half life in Sprague-Dawley rat at 1 mg/kg, po; format: ADME, organism-based; design: dose 1 mg/kg, route oral; details: in vivo; in short: as §4
[8] = Clearance in Sprague-Dawley rat at 1 mg/kg, po; format: ADME, organism-based; design: dose 1 mg/kg, route oral; details: in vivo; in short: as §4
[9] = Aqueous solubility of the compound; format: physicochemical; details: water
In short: (§5)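 Solubility of each compound measured in sterile water for injection, 0.9% saline, 5% dextrose in water, ethanol and octanol; values in mg/mL from duplicate determinations per solvent, individual values varying <5%.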

[10] = target: Adenosine receptor A2a (Homo sapiens, UniProt P29274); experiment: Displacement of [125I]ZM-241385 from human adenosine A2A receptor expressed in HEK cells; format: cell-based, HEK293; in short: as §1
[11] = target: T5, Adenosine receptor A2b (Homo sapiens) (UniProt P29275); experiment: Displacement of [125I]3-(4-aminobenzyl)-8-phenyloxyacetate-1-propyl-xanthine from human adenosine A2B receptor expressed in HEK cells relative to control; format: cell-based; design: concentration or dose not given beside the values; details: HEK293; in short: as §2
T5 sequence (whole entry): T2 sequence (P29275 whole entry)

[12] = target: Adenosine receptors; A1 & A2a (Homo sapiens) (UniProt P30542+P29274); experiment: Selectivity for human adenosine A1 receptor over human adenosine A2A receptor; format: protein assay
[13] = Oral bioavailability in Sprague-Dawley rat at 2 mg, po; format: ADME, organism-based; details: in vivo; in short: as §4
[14] = Half life in Sprague-Dawley rat at 2 mg, po; format: ADME, organism-based; details: in vivo; in short: as §4
[15] = Clearance in Sprague-Dawley rat at 2 mg, po; format: ADME, organism-based; details: in vivo; in short: as §4
[16] = test system: Rattus norvegicus; experiment: Volume of distribution in Sprague-Dawley rat at 2 mg, po; format: ADME, organism-based; details: in vivo; in short: as §4
[17] = Solubility in 0.9% saline; format: physicochemical; in short: as §5
[18] = Solubility in 5% dextrose in water; format: physicochemical; in short: as §5
[19] = Solubility in ethanol; format: physicochemical; in short: as §5
[20] = Solubility in octanol; format: physicochemical; in short: as §5
[21] = target: T6, Adenosine receptor A3 (Homo sapiens, UniProt P0DMS8); experiment: Displacement of [125I]ABA from human adenosine A3 receptor expressed in HEK cells; format: cell-based, HEK293
T6 sequence (P0DMS8 whole entry): T3 sequence (whole entry)
In short: as §1, with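 “hA3. Radioligands: 0.3 nM (hA1) or 0.6 nM (hA3) 125I-ABA, 0.7 nM 125I-ZM241385, 0.5 nM A2B ligand.” for “hA3.”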

[22] = target: Adenosine receptor A2a (Rattus norvegicus, UniProt P30543); experiment: Displacement of [3H]ZM-241385 from rat brain striatum adenosine A2A receptor; in short: as §3
[23] = test system: Rattus norvegicus; experiment: Natriuretic effect in orally dosed rat; format: ADME, organism-based; details: po
In short: (§6)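 Male Sprague-Dawley rats in metabolic cages dosed by gavage in 0.5% CMC suspension, 0.001-3 mg/kg (n=3-5 per group; vehicle n=3). Urine collected 4 h, volume measured gravimetrically, Na and K by flame photometry. Urine flow and UNaV expressed per hour, averaged over 4 h.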

[24] = Oral bioavailability in Beagle dog at 1 mg/kg, po; format: ADME, organism-based, Canis lupus familiaris; details: in vivo; in short: as §4
[25] = Oral bioavailability in cynomolgus monkey at 1 mg/kg, po; format: ADME, organism-based, Macaca fascicularis; details: in vivo; in short: as §4
[26] = Half life in Beagle dog at 1 mg/kg, po; format: ADME, organism-based, Canis lupus familiaris; design: dose 1 mg/kg, route oral; details: in vivo; in short: as §4
[27] = Half life in cynomolgus monkey at 1 mg/kg, po; format: ADME, organism-based, Macaca fascicularis; design: dose 1 mg/kg, route oral; details: in vivo; in short: as §4
[28] = Clearance in Beagle dog at 1 mg/kg, po; format: ADME, organism-based, Canis lupus familiaris; design: dose 1 mg/kg, route oral; details: in vivo; in short: as §4
[29] = Clearance in cynomolgus monkey at 1 mg/kg, po; format: ADME, organism-based, Macaca fascicularis; design: dose 1 mg/kg, route oral; details: in vivo; in short: as §4
[30] = test system: Rattus norvegicus; experiment: Volume of distribution in Sprague-Dawley rat at 1 mg/kg, po; format: ADME, organism-based; design: dose 1 mg/kg, route oral; details: in vivo; in short: as §4
[31] = test system: Canis familiaris; experiment: Volume of distribution in Beagle dog at 1 mg/kg, po; format: ADME, organism-based, Canis lupus familiaris; design: dose 1 mg/kg, route oral; details: in vivo; in short: as §4
[32] = test system: Cynomolgus monkey; experiment: Volume of distribution in cynomolgus monkey at 1 mg/kg, po; format: ADME, organism-based, Macaca fascicularis; design: dose 1 mg/kg, route oral; details: in vivo; in short: as §4
[33] = test system: Rattus norvegicus; experiment: Diuretic effect in orally dosed rat; format: ADME, organism-based; details: Urine, po; in short: as §6
[34] = species on record: Rattus norvegicus; experiment: Reversal of CPA inhibition of isoproterenol-stimulated rat atria; format: functional, organism-based; details: Cardiac atrium
In short: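 Isolated rat atria in Krebs buffer at 37 °C gassed with 95% O2/5% CO2, pH 7.4, stimulated with 30 nM isoproterenol. EC50 taken at 50% restoration, 5 atria per dose group.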

Sequence of Adenosine receptor A2a (Homo sapiens, UniProt P29274) (P29274 whole entry): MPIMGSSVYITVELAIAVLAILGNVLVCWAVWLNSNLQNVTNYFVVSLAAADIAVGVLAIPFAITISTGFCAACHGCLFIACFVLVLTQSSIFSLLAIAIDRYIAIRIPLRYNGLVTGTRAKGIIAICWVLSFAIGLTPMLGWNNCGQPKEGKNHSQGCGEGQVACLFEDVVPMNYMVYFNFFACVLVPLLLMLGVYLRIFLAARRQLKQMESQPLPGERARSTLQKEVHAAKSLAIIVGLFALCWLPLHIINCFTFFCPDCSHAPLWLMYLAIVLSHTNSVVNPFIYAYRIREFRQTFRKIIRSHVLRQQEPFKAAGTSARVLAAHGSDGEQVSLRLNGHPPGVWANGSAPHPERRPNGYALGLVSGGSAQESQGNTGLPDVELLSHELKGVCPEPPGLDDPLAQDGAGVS
Sequence of Adenosine receptor A2a (Rattus norvegicus) (P30543 whole entry): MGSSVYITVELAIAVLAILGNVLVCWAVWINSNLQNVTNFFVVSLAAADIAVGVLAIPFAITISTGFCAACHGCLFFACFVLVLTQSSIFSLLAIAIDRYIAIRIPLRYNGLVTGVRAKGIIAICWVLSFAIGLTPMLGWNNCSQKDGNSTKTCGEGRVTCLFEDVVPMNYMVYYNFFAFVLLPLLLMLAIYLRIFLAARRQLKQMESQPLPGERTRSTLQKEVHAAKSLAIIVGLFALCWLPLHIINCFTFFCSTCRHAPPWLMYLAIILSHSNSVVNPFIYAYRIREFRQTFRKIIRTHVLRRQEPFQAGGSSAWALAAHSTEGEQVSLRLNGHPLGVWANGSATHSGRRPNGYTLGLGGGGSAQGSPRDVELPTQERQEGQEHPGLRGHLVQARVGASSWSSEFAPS
Sequence of Adenosine receptor A2a (Rattus norvegicus, UniProt P30543) (P30543 whole entry): as above

pKi [1] | pKi [2] | Activity [3] [%] | pKi [4] | bioavailability [6] [%] | half-life [7] [h] | CL/F [8] [mL/min/kg] | solubility [9] [mg/mL] | pKi [10] | solubility [17] [mg/mL] | solubility [18] [mg/mL] | SMILES | other results
7.54 | 6.90 | 26 | 8.40 | 48 | 2.04 | 7.1 | 0.5 (≈ 1.16 mM) |  |  |  | CCCn1c(=O)c2nc([C@]34CC[C@](CCCC(=O)O)(CC3)CC4)[nH]c2n(CCC)c1=O | Activity [5]: 50%
7.48 |  | 100 | 8.11 |  |  |  | 18.1 (≈ 46.6 mM) | 5.97 | 29.8 (≈ 76.7 mM) | 63 (≈ 162 mM) | CCCn1c(=O)c2nc([C@]34CC[C@](C(=O)O)(CC3)CC4)[nH]c2n(CCC)c1=O | Activity [11]: 48%; Ratio Ki [12]: 32; bioavailability [13]: 97%; half-life [14]: 2.14 h; CL/F [15]: 2.26 mL/min/kg; Vdss [16]: 0.57 L/kg; solubility [19]: 51 mg/mL (≈ 131 mM); solubility [20]: 60 mg/mL (≈ 154 mM)
 | 7.05 |  | 8.89 | 99 | 3.14 | 1.56 | 24.4 (≈ 58.6 mM) | 5.19 | 25.4 (≈ 61 mM) | 12.4 (≈ 29.8 mM) | CCCn1c(=O)c2[nH]c([C@]34CC[C@](CCC(=O)O)(CC3)CC4)nc2n(CCC)c1=O | pKi [21]: < 5.00; pKi [22]: 5.61; ED50 [23]: 0.015 mg/kg; bioavailability [24]: 78%; bioavailability [25]: 94%; half-life [26]: 6.4 h; half-life [27]: 11.1 h; CL/F [28]: 11.8 mL/min/kg; CL/F [29]: 5.82 mL/min/kg; Vdss [30]: 0.32 L/kg; Vdss [31]: 2.64 L/kg; Vdss [32]: 4.25 L/kg; ED50 [33]: 0.015 mg/kg; pEC50 [34]: 7.79; Kb ([34]; read-out: pA2 (converted)): 0.158 nM
